According to ChEMBL document CHEMBL3994644, “Discovery of AAT-008, a novel, potent, and selective prostaglandin EP4 receptor antagonist” (Bioorg Med Chem Lett, 2017):
One block for each compound: values may come before it.

Key:
[1] = Apparent permeability from apical to basolateral side in human Caco2 cells; type: ADME, cell-based; conditions: Caco-2
Summary of the method: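 Caco-2 monolayer permeability (Papp, apical to basolateral) was measured under constant pH, with the apical side at pH 6.5 and the basolateral side at pH 7.4.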

[2] = target: T1, Prostaglandin E2 receptor EP4 subtype (Homo sapiens, UniProt P35408); assay: Displacement of [3H]PGE from human EP4 receptor expressed in HEK293 cell membranes
Summary of the method: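 Membrane binding assay using [3H]PGE2 with membranes from HEK-293 cells expressing human EP4. The value is expressed as Ki.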

[3] = target: T1, Prostaglandin E2 receptor EP4 subtype; assay: Antagonist activity at human EP4 receptor expressed in HEK293 cells assessed as inhibition of PGE2-induced cAMP level by HTS assay; type: functional, cell-based; conditions: for Kb: read-out: pA2 (converted)
[4] = Half life in human liver microsomes; type: ADME, microsome
[5] = target: T2, Prostaglandin E2 receptor EP3 subtype (Homo sapiens, UniProt P43115); assay: Antagonist activity at human EP3 receptor
T2 sequence (P43115 whole entry): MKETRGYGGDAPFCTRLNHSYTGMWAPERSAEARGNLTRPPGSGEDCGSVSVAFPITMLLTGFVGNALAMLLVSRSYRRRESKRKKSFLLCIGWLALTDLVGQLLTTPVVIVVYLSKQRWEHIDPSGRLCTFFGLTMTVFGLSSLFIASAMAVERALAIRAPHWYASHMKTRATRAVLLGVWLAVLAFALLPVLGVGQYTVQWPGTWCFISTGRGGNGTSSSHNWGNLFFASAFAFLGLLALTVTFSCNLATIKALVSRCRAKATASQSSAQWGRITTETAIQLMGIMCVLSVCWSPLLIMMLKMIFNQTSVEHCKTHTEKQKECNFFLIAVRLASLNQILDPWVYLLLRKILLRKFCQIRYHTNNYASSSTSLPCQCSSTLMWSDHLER

[6] = target: T3, Prostaglandin E2 receptor EP1 subtype (Homo sapiens, UniProt P34995); assay: Antagonist activity at human EP1 receptor
T3 sequence (P34995 whole entry): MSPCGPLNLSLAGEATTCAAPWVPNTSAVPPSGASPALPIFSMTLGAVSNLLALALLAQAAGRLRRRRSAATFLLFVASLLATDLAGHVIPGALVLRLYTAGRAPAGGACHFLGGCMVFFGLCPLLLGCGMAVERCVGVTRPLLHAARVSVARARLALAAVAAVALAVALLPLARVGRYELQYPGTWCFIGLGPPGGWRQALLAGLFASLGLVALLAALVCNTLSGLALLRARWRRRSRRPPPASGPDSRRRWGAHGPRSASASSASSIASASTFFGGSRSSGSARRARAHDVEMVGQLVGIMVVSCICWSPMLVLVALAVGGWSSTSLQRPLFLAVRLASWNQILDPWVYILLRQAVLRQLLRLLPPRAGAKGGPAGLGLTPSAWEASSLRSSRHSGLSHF

[7] = target: Prostaglandin E2 receptor EP2 subtype (Homo sapiens, UniProt P43116); assay: Antagonist activity at human EP2 receptor
Rattus norvegicus [8] = assay: Analgesic activity in po dosed rat assessed as inhibition of carrageenan-induced mechanical hyperalgesia measured at 1 hr post dose; type: functional; conditions: read-out: MED
Summary of the method: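 Rats dosed orally. Mechanical hyperalgesia was induced with carrageenan and assessed 1 h post dose. The value is the minimum effective dose (MED, mg/kg PO).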

[9] = Genotoxicity in CHL cells after 72 hrs using acridine orange stain by fluorescence microscopic based micronucleus test; type: toxicity, cell-based, Cricetulus griseus; conditions: chinese hamster
[10] = Efflux ratio of apparent permeability in human Caco2 cells; type: ADME, cell-based; conditions: Caco-2
Summary of the method: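 Caco-2 human colon carcinoma monolayers. Permeability measured in both directions (apical to basolateral and basolateral to apical) under constant pH: apical pH 6.5, basolateral pH 7.4. Efflux ratio taken as Papp B→A divided by Papp A→B.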

[11] = Apparent permeability from basolateral to apical side in human Caco2 cells; type: ADME, cell-based; conditions: Caco-2
Summary of the method: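 Caco-2 permeability was measured basolateral to apical under the same pH conditions as the apical-to-basolateral direction (apical 6.5, basolateral 7.4). Efflux ratio was derived from the two directions.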

[12] = Solubility of the compound in pH 6.5 PBS; type: physicochemical
[13] = target: Prostaglandin F2-alpha receptor (Homo sapiens, UniProt P43088); assay: Antagonist activity at human FP receptor
[14] = target: Prostaglandin E receptor 4 (Canis lupus familiaris, UniProt Q9TU16); assay: Antagonist activity at dog recombinant EP4 receptor
[15] = target: T4, Prostaglandin E2 receptor EP4 subtype (Rattus norvegicus, UniProt P43114); assay: Antagonist activity at rat recombinant EP4 receptor
[16] = target: Prostaglandin E2 receptor EP4 subtype (Mus musculus, UniProt P32240); assay: Antagonist activity at mouse recombinant EP4 receptor assessed as inhibition of PGE2-induced cAMP level by cell based assay; type: functional; conditions: read-out: pA2 (converted)
Summary of the method: (§1)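 Functional antagonism was measured as inhibition of PGE2-induced cAMP in cells transfected with rodent EP4 (mouse or rat). The value is expressed as pA2.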

Thromboxane A2 receptor = target: T5, Thromboxane A2 receptor (Homo sapiens, UniProt P21731); assay: Antagonist activity at human platelet TP receptor
T5 sequence (P21731 whole entry): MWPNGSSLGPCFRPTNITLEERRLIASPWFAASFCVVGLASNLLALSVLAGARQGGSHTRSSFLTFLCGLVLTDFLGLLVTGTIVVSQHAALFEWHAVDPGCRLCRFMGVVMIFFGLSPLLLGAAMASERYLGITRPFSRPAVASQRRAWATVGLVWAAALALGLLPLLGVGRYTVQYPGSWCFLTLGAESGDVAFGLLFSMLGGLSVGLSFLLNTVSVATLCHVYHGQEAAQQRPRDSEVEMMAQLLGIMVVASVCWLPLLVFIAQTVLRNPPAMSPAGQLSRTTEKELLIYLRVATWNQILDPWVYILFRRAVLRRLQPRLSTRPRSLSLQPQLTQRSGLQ

[17] = target: T4, Prostaglandin E2 receptor EP4 subtype; assay: Antagonist activity at rat recombinant EP4 receptor assessed as inhibition of PGE2-induced cAMP level by cell based assay; type: functional; conditions: read-out: pA2 (converted); summary of the method: as §1
Prostacyclin receptor = Prostacyclin receptor (Homo sapiens, UniProt P43119); assay: Antagonist activity at human IP receptor
Rattus norvegicus [18] = assay: Analgesic activity in po dosed rat model of chronic inflammatory pain assessed as inhibition of CFA-induced weight bearing deficit; type: functional; conditions: read-out: MED
Summary of the method: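 Chronic inflammatory pain was modelled in rats with CFA and read out as weight bearing deficit after oral dosing. The value is the minimum effective dose (MED, mg/kg PO).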

[19] = Antagonist activity at human DP receptor

Sequence of Prostaglandin E2 receptor EP2 subtype (P43116 whole entry): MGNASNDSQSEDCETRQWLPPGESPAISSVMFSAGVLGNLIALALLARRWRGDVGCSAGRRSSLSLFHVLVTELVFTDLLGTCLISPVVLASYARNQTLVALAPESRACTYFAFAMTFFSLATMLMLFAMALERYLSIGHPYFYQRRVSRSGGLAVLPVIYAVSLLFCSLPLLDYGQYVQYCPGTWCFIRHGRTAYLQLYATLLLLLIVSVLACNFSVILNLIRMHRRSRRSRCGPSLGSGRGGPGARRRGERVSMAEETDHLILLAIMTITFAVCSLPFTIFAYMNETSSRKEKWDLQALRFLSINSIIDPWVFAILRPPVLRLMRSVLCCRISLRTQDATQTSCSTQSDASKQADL
T1 sequence (P35408 whole entry): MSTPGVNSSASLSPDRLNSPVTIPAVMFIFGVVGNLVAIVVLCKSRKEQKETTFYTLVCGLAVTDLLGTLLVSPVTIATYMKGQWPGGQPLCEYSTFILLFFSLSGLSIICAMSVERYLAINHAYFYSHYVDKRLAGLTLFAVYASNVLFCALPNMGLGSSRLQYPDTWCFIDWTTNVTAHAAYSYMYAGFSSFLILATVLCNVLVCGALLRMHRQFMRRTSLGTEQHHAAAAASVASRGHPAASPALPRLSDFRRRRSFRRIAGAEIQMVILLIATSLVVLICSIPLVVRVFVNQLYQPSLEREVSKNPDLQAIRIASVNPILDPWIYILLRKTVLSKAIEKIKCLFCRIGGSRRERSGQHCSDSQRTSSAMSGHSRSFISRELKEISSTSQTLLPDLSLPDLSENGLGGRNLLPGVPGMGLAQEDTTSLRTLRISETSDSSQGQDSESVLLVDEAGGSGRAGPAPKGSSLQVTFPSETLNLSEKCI
T4 sequence (P43114 whole entry): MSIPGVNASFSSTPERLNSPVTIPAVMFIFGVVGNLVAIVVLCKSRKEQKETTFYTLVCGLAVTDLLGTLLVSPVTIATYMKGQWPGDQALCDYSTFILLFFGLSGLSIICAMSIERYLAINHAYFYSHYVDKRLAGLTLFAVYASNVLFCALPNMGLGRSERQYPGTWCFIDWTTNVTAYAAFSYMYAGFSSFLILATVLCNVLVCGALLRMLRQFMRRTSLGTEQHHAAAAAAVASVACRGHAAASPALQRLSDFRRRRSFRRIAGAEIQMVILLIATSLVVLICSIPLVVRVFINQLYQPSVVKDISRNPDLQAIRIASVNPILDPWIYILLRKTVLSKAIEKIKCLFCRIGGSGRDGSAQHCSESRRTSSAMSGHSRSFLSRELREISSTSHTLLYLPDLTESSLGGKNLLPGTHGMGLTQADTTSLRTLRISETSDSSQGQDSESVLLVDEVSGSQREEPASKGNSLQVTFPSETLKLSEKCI
Sequence of Prostaglandin E receptor 4 (Q9TU16 whole entry): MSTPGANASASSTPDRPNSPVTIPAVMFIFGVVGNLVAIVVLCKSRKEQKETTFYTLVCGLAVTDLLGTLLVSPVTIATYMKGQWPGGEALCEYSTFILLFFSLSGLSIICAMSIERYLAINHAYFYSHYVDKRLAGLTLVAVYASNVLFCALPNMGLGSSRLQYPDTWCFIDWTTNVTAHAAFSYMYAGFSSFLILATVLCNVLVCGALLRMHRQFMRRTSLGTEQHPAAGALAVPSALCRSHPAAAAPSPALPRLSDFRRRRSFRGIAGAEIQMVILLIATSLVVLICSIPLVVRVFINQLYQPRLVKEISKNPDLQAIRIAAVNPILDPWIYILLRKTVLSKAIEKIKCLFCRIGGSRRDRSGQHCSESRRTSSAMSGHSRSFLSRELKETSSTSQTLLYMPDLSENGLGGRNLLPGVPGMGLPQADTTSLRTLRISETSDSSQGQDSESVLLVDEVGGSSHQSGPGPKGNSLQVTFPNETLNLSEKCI
Sequence of Prostaglandin F2-alpha receptor (P43088 whole entry): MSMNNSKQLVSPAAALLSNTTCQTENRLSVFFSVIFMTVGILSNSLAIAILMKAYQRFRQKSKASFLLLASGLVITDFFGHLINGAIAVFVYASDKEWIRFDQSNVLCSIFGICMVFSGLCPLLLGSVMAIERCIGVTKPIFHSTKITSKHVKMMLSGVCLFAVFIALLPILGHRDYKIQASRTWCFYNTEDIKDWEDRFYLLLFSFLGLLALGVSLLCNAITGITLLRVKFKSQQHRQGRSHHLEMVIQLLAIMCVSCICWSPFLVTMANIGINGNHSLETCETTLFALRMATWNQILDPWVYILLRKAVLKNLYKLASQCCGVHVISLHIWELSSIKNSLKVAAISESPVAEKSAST
Sequence of Prostaglandin E2 receptor EP4 subtype (Mus musculus, UniProt P32240) (P32240 whole entry): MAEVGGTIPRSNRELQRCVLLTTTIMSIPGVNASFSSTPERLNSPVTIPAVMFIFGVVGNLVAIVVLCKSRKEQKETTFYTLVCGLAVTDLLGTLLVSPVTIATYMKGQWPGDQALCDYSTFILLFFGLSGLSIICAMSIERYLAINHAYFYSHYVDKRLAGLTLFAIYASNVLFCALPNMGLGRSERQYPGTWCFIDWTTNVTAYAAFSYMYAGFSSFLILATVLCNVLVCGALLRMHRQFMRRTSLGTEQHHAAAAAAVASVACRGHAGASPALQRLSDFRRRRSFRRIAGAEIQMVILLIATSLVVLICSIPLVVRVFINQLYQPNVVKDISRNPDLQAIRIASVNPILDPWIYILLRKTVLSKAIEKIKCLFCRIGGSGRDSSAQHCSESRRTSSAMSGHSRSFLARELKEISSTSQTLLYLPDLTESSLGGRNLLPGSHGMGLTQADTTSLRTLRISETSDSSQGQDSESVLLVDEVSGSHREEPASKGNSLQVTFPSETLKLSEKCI
Sequence of Prostacyclin receptor (P43119 whole entry): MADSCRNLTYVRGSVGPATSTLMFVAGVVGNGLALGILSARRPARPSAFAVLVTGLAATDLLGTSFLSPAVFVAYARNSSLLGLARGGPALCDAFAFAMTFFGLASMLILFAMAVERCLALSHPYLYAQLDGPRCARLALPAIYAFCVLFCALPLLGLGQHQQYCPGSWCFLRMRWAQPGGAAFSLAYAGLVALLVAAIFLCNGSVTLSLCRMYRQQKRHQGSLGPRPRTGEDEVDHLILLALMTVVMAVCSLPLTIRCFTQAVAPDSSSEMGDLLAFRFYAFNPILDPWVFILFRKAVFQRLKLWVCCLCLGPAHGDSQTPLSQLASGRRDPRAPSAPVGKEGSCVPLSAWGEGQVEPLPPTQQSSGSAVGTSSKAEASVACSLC

Papp A→B [1]: 20.1 ×10⁻⁶ cm/s
IC50 [2]: 181 nM
SMILES: CCC(NC(=O)c1cc(F)cnc1Oc1ccc(F)cc1)c1ccc(C(=O)O)cc1 (racemic)

IC50 [3]: 400 nM
SMILES: CSc1cccc(Oc2ncc(Cl)cc2C(=O)N[C@@H](C)c2ccc(C(=O)O)cc2)c1

IC50 [3]: 340 nM
SMILES: COc1cccc(Oc2ncc(Cl)cc2C(=O)N[C@@H](C)c2ccc(C(=O)O)cc2)c1

IC50 [3]: 101 nM
Papp A→B [1]: 51.4 ×10⁻⁶ cm/s
IC50 [2]: 21.6 nM
SMILES: O=C(O)c1ccc(CNC(=O)c2cc(Cl)ccc2Oc2ccc(F)cc2)cc1

IC50 [3]: 143 nM
Papp A→B [1]: 30.2 ×10⁻⁶ cm/s
IC50 [2]: 28.7 nM
SMILES: C[C@H](NC(=O)c1cc(F)cnc1Oc1ccc(F)cc1)c1ccc(C(=O)O)cc1

IC50 [3]: 21.8 nM
half-life [4]: > 2 h
IC50 [2]: 5.02 nM
SMILES: C[C@H](NC(=O)c1cc(Cl)cnc1Oc1cccc(Cl)c1)c1ccc(C(=O)O)cc1

IC50 [3]: 317 nM
IC50 [5]: > 20000 nM
IC50 [6]: > 20000 nM
IC50 [7]: 236 nM
Papp A→B [1]: 36.3 ×10⁻⁶ cm/s
IC50 [2]: 124 nM
SMILES: O=C(O)c1ccc(CNC(=O)c2cc(F)ccc2Oc2ccc(F)cc2)cc1

IC50 [3]: 1210 nM
Papp A→B [1]: 25.3 ×10⁻⁶ cm/s
SMILES: C[C@@H](NC(=O)c1cc(Cl)cnc1Oc1ccc(F)cc1)c1ccc(C(=O)O)cc1

IC50 [3]: 2940 nM
SMILES: Cc1cnc(Oc2ccc(F)cc2)c(C(=O)NCc2ccc(C(=O)O)cc2)c1

IC50 [3]: 30.6 nM
Kb [3]: 1.26 nM
IC50 [5]: > 20000 nM
IC50 [6]: > 20000 nM
IC50 [7]: 1620 nM
half-life [4]: > 2 h
Papp A→B [1]: 41.9 ×10⁻⁶ cm/s
IC50 [2]: 8.76 nM
SMILES: C[C@H](NC(=O)c1cc(Cl)ccc1Oc1cccc(F)c1)c1ccc(C(=O)O)cc1
minimal effective dose (Rattus norvegicus [8]): 10 mg/kg

IC50 [3]: 302 nM
SMILES: O=C(NCc1ccc(C(=O)NS(=O)(=O)c2cccc(Cl)c2)cc1)c1cccc(OCc2nc3cc(F)ccc3s2)c1

IC50 [3]: < 50 nM
SMILES: C[C@H](NC(=O)c1cc(Cl)cnc1Oc1cccc(F)c1F)c1ccc(C(=O)O)cc1

IC50 [3]: 25.9 nM
Kb [3]: 2.45 nM
IC50 [5]: > 20000 nM
IC50 [6]: > 20000 nM
IC50 [7]: 4360 nM
half-life [4]: > 2 h
Papp A→B [1]: 30.3 ×10⁻⁶ cm/s
IC50 [2]: 9.68 nM
SMILES: C[C@H](NC(=O)c1cc(Cl)cnc1Oc1ccc(F)cc1)c1ccc(C(=O)O)cc1
minimal effective dose (Rattus norvegicus [8]): 10 mg/kg

IC50 [3]: 1790 nM
SMILES: C[C@H](NC(=O)c1cc(Cl)cnc1Oc1cccc(OC(F)(F)F)c1)c1ccc(C(=O)O)cc1

IC50 [3]: 137 nM
SMILES: C[C@H](NC(=O)c1cc(Cl)cnc1Oc1cncc(Cl)c1)c1ccc(C(=O)O)cc1

IC50 [3]: < 50 nM
SMILES: C[C@H](NC(=O)c1cc(Cl)cnc1Oc1cc(F)ccc1F)c1ccc(C(=O)O)cc1

IC50 [3]: 175 nM
SMILES: C[C@H](NC(=O)c1cc(Cl)cnc1Oc1cncc(F)c1)c1ccc(C(=O)O)cc1

IC50 [3]: > 5000 nM
SMILES: Cc1ccc(C(=O)NCc2ccc(C(=O)O)cc2)c(Oc2ccc(F)cc2)n1

IC50 [3]: 36.2 nM
IC50 [5]: > 20000 nM
IC50 [6]: > 20000 nM
efflux ratio [10]: 40
IC50 [7]: 3320 nM
half-life [4]: > 2 h
Papp A→B [1]: 0.644 ×10⁻⁶ cm/s
IC50 [2]: 13.4 nM
Papp B→A [11]: 25.8 ×10⁻⁶ cm/s
SMILES: C[C@H](NC(=O)c1cc(Cl)cnc1Oc1cccc(C#N)c1)c1ccc(C(=O)O)cc1
Activity [9]: Toxic

IC50 [3]: 38.2 nM
Kb [3]: 1.78 nM
IC50 [5]: > 20000 nM
IC50 [6]: > 20000 nM
IC50 [7]: 709 nM
half-life [4]: > 2 h
Papp A→B [1]: 32.4 ×10⁻⁶ cm/s
IC50 [2]: 6.59 nM
SMILES: C[C@H](NC(=O)c1cc(Cl)ccc1Oc1ccc(F)cc1)c1ccc(C(=O)O)cc1
minimal effective dose (Rattus norvegicus [8]): 10 mg/kg

IC50 [3]: 61.4 nM
SMILES: C[C@H](NC(=O)c1cc(Cl)cnc1Oc1ccccc1F)c1ccc(C(=O)O)cc1

IC50 [3]: 41.1 nM
SMILES: C[C@H](NC(=O)c1cc(Cl)ccc1Oc1cccc(Cl)c1)c1ccc(C(=O)O)cc1

IC50 [3]: < 50 nM
SMILES: C[C@H](NC(=O)c1cc(Cl)cnc1Oc1ccc(F)c(F)c1)c1ccc(C(=O)O)cc1

IC50 [3]: 370 nM
half-life [4]: > 2 h
solubility [12]: > 10 µM
SMILES: O=C(O)c1ccc(CNC(=O)c2cccc(OCc3nc4cc(F)ccc4s3)c2)cc1

IC50 [3]: 60.4 nM
SMILES: C[C@H](NC(=O)c1cc(Cl)cnc1Oc1cccc(C(F)(F)F)c1)c1ccc(C(=O)O)cc1

IC50 [3]: 94.3 nM
SMILES: C[C@H](NC(=O)c1cc(Cl)cnc1Oc1ccc(Cl)cc1)c1ccc(C(=O)O)cc1

Papp A→B [1]: 36.3 ×10⁻⁶ cm/s
IC50 [2]: 545 nM
SMILES: CC(C)(NC(=O)c1cc(F)cnc1Oc1ccc(F)cc1)c1ccc(C(=O)O)cc1

IC50 [3]: 254 nM
IC50 [5]: > 20000 nM
IC50 [6]: > 20000 nM
IC50 [7]: 1290 nM
Papp A→B [1]: 20.1 ×10⁻⁶ cm/s
IC50 [2]: 37.9 nM
SMILES: O=C(O)c1ccc(CNC(=O)c2cc(Cl)cnc2Oc2ccc(F)cc2)cc1

Ki [13]: > 5000 nM
Ki [14]: 24 nM
Kb [3]: 4.79 nM
Ki [15]: 20 nM
Ki [5]: > 5000 nM
Kb [16]: 7.76 nM
Ki (Thromboxane A2 receptor): > 5000 nM
Kb [17]: 6.46 nM
Ki [6]: > 5000 nM
Ki [7]: > 5000 nM
Ki [2]: 13 nM
Ki (Prostacyclin receptor): > 5000 nM
Ki [19]: 2930 nM
SMILES: CCc1nc2c(C)nc(C)cc2n1-c1ccc(CCNC(=O)NS(=O)(=O)c2ccc(C)cc2)cc1 [GRAPIPRANT]
minimal effective dose (Rattus norvegicus [8]): 30 mg/kg
minimal effective dose (Rattus norvegicus [18]): 20 mg/kg

IC50 [3]: < 50 nM
SMILES: C[C@H](NC(=O)c1cc(Cl)cnc1Oc1cc(F)cc(F)c1)c1ccc(C(=O)O)cc1

IC50 [3]: 93.5 nM
SMILES: C[C@H](NC(=O)c1cc(Cl)cnc1Oc1ccccc1Cl)c1ccc(C(=O)O)cc1

IC50 [3]: 575 nM
IC50 [5]: > 20000 nM
IC50 [6]: > 20000 nM
IC50 [7]: > 20000 nM
half-life [4]: > 2 h
Papp A→B [1]: 25.3 ×10⁻⁶ cm/s
IC50 [2]: 104 nM
Ki [2]: 73 nM
solubility [12]: > 10 µM
SMILES: O=C(O)c1ccc(CNC(=O)c2cc(F)cnc2Oc2ccc(F)cc2)cc1
